# High-throughput results as filed in PubChem.
# The list is not random: actives were taken first. Their share in the collection is about 2.6%.
# AHR act: activators of human aryl hydrocarbon receptor. AID 2796. AHR-responsive luciferase reporter cells, luminescence. activation, % at 5 µM. 2.5% of 320,000 active. P35869; in the data active = activation above about 47%;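 note: 0% = vehicle wells and 100% = reference agonist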
# proCasp7 act: counter-screen: procaspase-7 (human) activation; 0.093% of 330,000 active; recombinant procaspase-7, Ac-DEVD-pNA absorbance 405 nm; D23A/D198A/D206A triple mutant, cannot self-cleave; scale: DMSO 0, 5 µM enzyme 100; activation, % at 8.5 µM;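 active = percent activation above the screen-wide mean plus 3 SD, cut at about 25% in these data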
# Target sequence (P55210 whole entry D23A/D198A/D206A): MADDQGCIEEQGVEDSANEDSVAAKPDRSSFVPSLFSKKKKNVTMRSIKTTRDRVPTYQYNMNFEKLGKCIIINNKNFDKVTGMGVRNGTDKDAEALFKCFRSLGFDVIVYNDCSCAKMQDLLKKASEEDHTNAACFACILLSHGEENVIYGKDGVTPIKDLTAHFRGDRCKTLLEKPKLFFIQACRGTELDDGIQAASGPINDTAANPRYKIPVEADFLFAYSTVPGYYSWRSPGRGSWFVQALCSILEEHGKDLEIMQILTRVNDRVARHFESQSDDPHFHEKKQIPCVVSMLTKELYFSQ
#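 System: Uncleavable procaspase-7 mutant enzyme; Amount: 2 µM procaspase-7 mutant as dispensed; Schedule: 1 h compound preincubation, 2 h substrate cleavage, 25 °C; Measured by: 405 nm absorbance of p-nitroaniline; Evaluation: percent activation from buffer-corrected 0–120 min absorbance change; Control set: low DMSO alone, high DMSO plus 5 µM PC-7.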
# procasp3 activ: activates human procaspase-3; P42574; recombinant procaspase-3 D3A, Ac-DEVD-pNA absorbance 405 nm; activation, % at 8.5 µM; 0.11% of 330,000 active; AID 463141;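 active = activation above the mean of all tested compounds plus 3 SD, cut at about 21% in these data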;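 note: 0% = DMSO alone and 100% = DMSO wells spiked with extra 5 µM PC-3 D3A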
# Target sequence (P42574 whole entry D9A/D28A/D175A): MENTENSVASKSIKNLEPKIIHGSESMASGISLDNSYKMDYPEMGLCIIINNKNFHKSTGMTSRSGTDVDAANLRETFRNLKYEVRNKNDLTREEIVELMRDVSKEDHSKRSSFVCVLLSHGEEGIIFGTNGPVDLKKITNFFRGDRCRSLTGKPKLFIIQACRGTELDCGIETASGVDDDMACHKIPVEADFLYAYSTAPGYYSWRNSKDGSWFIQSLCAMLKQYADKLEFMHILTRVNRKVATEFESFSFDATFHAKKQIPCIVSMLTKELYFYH
#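 assay system = Procaspase-3 D3A mutant | signal = absorbance at 405 nm, 0 and 120 min | times = 1 h preincubation plus 2 h reaction at 25 °C | repeats = single replicate | read-out = % activation between DMSO and enzyme-spiked controls | medium = Zinc-free HEPES saline buffer with Triton X-100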
# PolyA inh: yeast polyadenylation inhibition; S. cerevisiae SKY197-pL101 polyadenylation reporter, beta-gal luminescence; efflux-impaired pdr1/pdr3 knockout yeast; score 100 = 6 SD above DMSO; activity score, % at 12 µM; 0.02% of 300,000 active;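 active = lowest replicate activity score at least 50, where 100 means six control SD above control mean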;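 note: yeast exposed to compound for 9 h at 30 °C; higher score means more reporter readthrough which indicates perturbed polyadenylation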
# * hit, by the source's call; . = no result given.
SMILES,AHR act,proCasp7 act,procasp3 activ,PolyA inh
CCN(CC)c1ccc(/C=N/NC(=O)c2cc(C)nc3ccccc23)cc1,10.0,-6.5,-3.5,6.1
CCN1CCCC1CN(Cc1cc2ccc(C)cc2[nH]c1=O)C(=S)Nc1cccc(OC)c1 (stereo not drawn),58.7*,-14.3,-9.8,-14.5
O=C(c1cccn2c(=O)c3cc(Cl)ccc3nc12)N1CCN(Cc2ccc3c(c2)OCO3)CC1,70.2*,1.0,-3.0,2.1
Cc1ccc(C)c(NC(=O)CN(C)C(=O)CC2OC(=O)c3ccccc32)c1 (stereo not drawn),-1.2,-4.2,8.4,.
OC(COc1ccc2ccccc2c1Br)Cn1ccnc1 (stereo not drawn),70.0*,6.0,2.7,10.2
CN(C)c1nc(-c2ccccc2)cc(C(F)(F)F)c1C#N,6.3,14.3,15.6,3.9
O=C(c1ccc(CS(=O)c2cccc(Cl)c2)o1)N1CCCCCC1 (stereo not drawn),1.6,1.1,1.3,12.5
CCOC(=O)c1cc(-c2csc(N/N=C/c3ccccc3Cl)n2)on1,49.9*,-3.9,-8.1,10.0
Cc1ccc(NC(=O)c2cc3cccc([N+](=O)[O-])c3[nH]2)cc1,70.7*,-1.5,0.6,-3.7
CCn1nnc(NC(=O)c2ccco2)n1,2.3,-0.3,2.7,-0.1
OC(COc1ccc(Cl)cc1Cl)Cn1ccnc1 (stereo not drawn),47.3*,-10.0,3.0,11.5
Cn1c(NCc2ccccc2Cl)nc2ccccc21,76.8*,7.2,7.3,0.5
COc1ccc(NC(=O)/C(C#N)=C/c2ccc[nH]2)c(OC)c1,25.0,-6.1,4.1,0.3
Cc1c(/C=N/NC(=O)c2cc(C(C)(C)C)[nH]n2)c2ccccc2n1C,73.3*,2.8,-3.8,1.2
c1ccc2c(-c3csc(-c4ccncc4)n3)c[nH]c2c1,58.4*,1.9,1.5,-11.8
COc1ccc(-c2cc(C(=O)Nc3cccnc3)c3ccccc3n2)cc1OC,66.8*,-12.8,0.0,-1.1
CN(C)CCNc1oc(-c2cccc(Cl)c2)nc1C#N,77.6*,0.7,-3.9,1.6
CNC(=O)c1[nH]cnc1C(=O)Nc1ccc(C)cc1,25.2,5.9,-4.6,-5.6
CC1CC1C(=O)Nc1nc2ccc(Cl)cc2s1 (stereo not drawn),67.2*,9.5,-1.5,-34.8
COc1ccc(-c2oc3ccc(N4CCOCC4)cc3c2C#CC2(O)CCCCC2)cc1,68.6*,19.3,-21.3,-10.5
Cc1ccc(OCCNC(=O)c2ccc(NC(=O)CC3SC(N4CCCC4)=NC3=O)cc2)cc1 (stereo not drawn),9.5,-0.8,-5.8,-2.7
O=c1c2ccccc2[nH]c(=S)n1CCCn1ccnc1,67.7*,14.7,3.2,9.1
COc1ccccc1C(=O)NCC(=O)Nc1ccc2c(c1)CCC2,69.9*,-6.6,6.9,.
CCOc1ccccc1C(=O)NCC(=O)OCC(=O)N1CCCC1,-0.6,0.5,0.5,.
Cc1ncsc1C(=O)N1N=C2/C(=C/c3ccccc3)CCCC2C1c1ccccc1 (stereo not drawn),14.5,11.6,14.5,0.4
SMILES,AHR act,proCasp7 act,procasp3 activ,PolyA inh
COc1cc(C(=O)O)nc2ccccc12,-1.5,-1.1,7.0,5.9
COc1cccc(CNC(=O)COC(=O)/C=C/c2ccc(SC)cc2)c1,0.1,0.2,2.1,.
COc1cc(C(C)=O)ccc1OCC(=O)NCCCn1nc(C)cc1C,1.6,7.7,3.0,.
Cc1ccccc1C(=O)N[C@H](C(=O)OCC(=O)NC1CC1)C(C)C,-1.9,8.1,-1.6,.
Cc1ccnc(N/N=C/c2ccco2)n1,3.0,-10.1,-3.7,-21.4
O=C(N/N=C/c1ccc2ncccc2c1)c1cc(-c2cccs2)nc2ccccc12,9.8,-37.5,-1.3,22.1
Clc1ccc(-c2nc(NCCCN3CCOCC3)c3ccccc3n2)cc1,70.7*,2.4,0.8,-2.3
Fc1cccc(/C=N/Nc2nccnc2Cl)c1,24.3,-0.3,-4.5,17.0
O=C(NCCCn1ccnc1)c1noc2c1CCCC2,48.2*,-2.7,-3.1,14.4
Cc1cc(C)c(S(=O)(=O)Nc2cc(SCC(=O)O)c(O)c3ccccc23)cc1C,61.1*,-8.3,-21.8,7.3
COc1cc(/C=C(/C(=O)c2cccs2)c2nc3ccccc3[nH]2)ccc1O,56.9*,-0.7,0.4,-0.3
COc1ccc(OC)c(NC(=S)N(CCc2c(C)[nH]c3ccccc23)Cc2cccs2)c1,50.0*,-7.2,0.8,27.9
CCN(CC(=O)NCc1cccs1)C(=O)c1ccc(-c2cccc(C(F)(F)F)c2)o1,24.7,-6.3,11.7,-11.2
Cc1nc2c(N=Nc3ccccc3F)c(N)nn2c(N)c1C#N,59.6*,-0.8,7.9,7.4
CCCCn1c(O)c(N=NC(=O)c2ccco2)c2ccccc21,76.2*,4.3,4.4,-6.5
O=C(NCC(=O)N1CCN(c2ccccc2)CC1)c1ccccc1,5.6,8.6,-0.1,15.7
COc1ccc(CC(=O)Oc2ccc(C(C)(C)C)cc2)cc1S(=O)(=O)N1CCOCC1,1.6,1.0,2.1,-0.3
CC1CCCCN1CC(O)COCc1ccccc1 (stereo not drawn),.,.,.,17.0
CCOC(=O)CN1N=C(c2ccc(C)cc2)CCC1=O,3.5,5.6,-4.7,-2.3
COc1cc(OC)cc(C(=O)Nc2cccnc2)c1,59.5*,-0.5,0.4,-12.3
COc1ccc(Cl)cc1NC(=O)NCc1ccc2c(c1)OCO2,75.7*,9.4,1.2,1.1
Cc1ccccc1Nc1nc(-c2sc(NC(=O)c3cccc(Cl)c3)nc2C)cs1,42.0,-4.3,-5.7,0.2
Clc1ccc(-c2nnc(-c3ccccc3)c(N3CCSCC3)n2)cc1,14.9,3.8,-0.2,3.1
CC(CCc1ccccc1)NC(=O)Cc1cccs1 (stereo not drawn),2.4,-1.8,1.2,12.6
CSc1ccccc1C(=O)Nc1nc2ccccc2c(=O)[nH]1,3.9,6.8,-6.1,17.2
SMILES,AHR act,proCasp7 act,procasp3 activ,PolyA inh
CCn1c2ccccc2c2nnc(SCC(N)=O)nc21,-1.5,6.9,-9.9,-6.7
C/C(O)=C(\N=Nc1cc(C)ccc1O)C(N)=O,51.5*,-12.1,-8.0,-22.8
COc1cc(N/C(N)=N/c2nc(C)cc(C)n2)cc(OC)c1,65.1*,1.5,2.9,-9.2
Cn1c(/C(C#N)=C(\O)c2cccc(F)c2)nc2ccccc21,63.3*,-2.5,0.0,-1.5
CN(C)c1ccc(/C=N/NC(=O)c2sccc2-n2cccc2)cc1,72.2*,-7.6,3.5,-32.0
COc1ccc(C)cc1NC(=O)C(OC(=O)c1ccc([N+](=O)[O-])o1)c1ccccc1 (stereo not drawn),47.2*,-1.1,-2.6,-11.2
O=C(NC1CCCCC1)C1Cc2ccccc2CN1S(=O)(=O)c1ccc(F)cc1 (stereo not drawn),-1.9,1.8,-4.8,-15.6
COc1cccc(-c2nc(-c3ccccc3)[nH]c(=O)c2C#N)c1,79.0*,1.8,-13.4,-8.1
O=c1c2[nH]c3ccc(Br)cc3c2ncn1CCCn1ccnc1,43.9,2.4,-9.8,14.2
